Assay results as given in ChEMBL document CHEMBL4689842, “EUbOPEN Chemogenomics Library wave 1” (2021).

How the values were obtained:
[1] = tested on: Fibroblast; test: Incucyte cell viability with human fibroblast; type: toxicity, cell-based; conditions: 10 µM, compound concentration 10 uM; further: filed as whole numbers so only -1 and 0 and 1 occur
[2] = tested on: HEK-293T; test: Multiplex assay against HEK293T; type: toxicity, cell-based; conditions: human;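 on Population Tubulin-Different-Phenotype (%): share of the cells with healthy nuclei that show this phenotype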
Method in brief: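 Hoechst33342, BioTracker Green Microtubule Cytoskeleton Dye, MitoTracker Red and Annexin V Alexa Fluor 680 were added to live cells at seeding, and imaging on a CQ1 microscope at 37°C and 5% CO2 followed compound addition. Gating by CellPathfinder machine learning separated cells into Hoechst high-intensity objects or normal cells, then normal cells into healthy, pyknosed or fragmented nuclei, then pyknosed cells into mitotic or apoptotic. Per cents of healthy-nucleus cells are reported for the tubulin, mitochondrial-mass and membrane-permeability phenotypes.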

[3] = 0 h, replicate number 1, timepoint 0 hours
[4] = 6 h, replicate number 1, timepoint 6 hours
[5] = 12 h, replicate number 1, timepoint 12 hours
[6] = 18 h, replicate number 1, timepoint 18 hours
[7] = 24 h, replicate number 1, timepoint 24 hours
[8] = 12 h, 1 µM, compound concentration 1 uM, replicate 1
[9] = 12 h, 1 µM, compound concentration 1 uM, replicate 2
[10] = 12 h, 10 µM, compound concentration 10 uM, replicate 1
[11] = 12 h, 10 µM, compound concentration 10 uM, replicate 2
[12] = 24 h, 1 µM, compound concentration 1 uM, replicate 1
[13] = 24 h, 1 µM, compound concentration 1 uM, replicate 2
[14] = 24 h, 10 µM, compound concentration 10 uM, replicate 1
[15] = 24 h, 10 µM, compound concentration 10 uM, replicate 2

## CN(C)C/C=C/C(=O)Nc1cc2c(Nc3ccc(F)c(Cl)c3)ncnc2cc1O[C@H]1CCOC1.O=C(O)/C=C\C(=O)O.O=C(O)/C=C\C(=O)O [AFATINIB DIMALEATE]
[1]; [3]
  Growth Rate: 0
[1]; 0 h, replicate number 2, timepoint 0 hours
  Growth Rate: 1
[1]; [4]
  Growth Rate: 0
[1]; [5]
  Growth Rate: 0
[1]; [6]
  Growth Rate: 0
[1]; [7]
  Growth Rate: 0
[2]; [8]
  Population Apoptotic (%): 26%
  Population Fragmented Nuclei (%): 23%
  Population Healthy Nuclei (%): 54%
  Population Hoechst High Intensity Objects (%): 15%
  Population Membrane Permeable-Phenotype (%): 5%
  Population Mitochondria Different-Phenotype (%): 4%
  Population Mitotic Cells (%): 73%
  Population Normal (%): 84%
  Population Pyknosed Nuclei (%): 22%
  Population Tubulin-Different-Phenotype (%): 5%
  Total Cell Count: 581
[2]; [9]
  Population Apoptotic (%): 16%
  Population Fragmented Nuclei (%): 6%
  Population Healthy Nuclei (%): 87%
  Population Hoechst High Intensity Objects (%): 3%
  Population Membrane Permeable-Phenotype (%): 4%
  Population Mitochondria Different-Phenotype (%): 13%
  Population Mitotic Cells (%): 83%
  Population Normal (%): 96%
  Population Pyknosed Nuclei (%): 5%
  Population Tubulin-Different-Phenotype (%): 10%
  Total Cell Count: 1304
[2]; [10]
  Population Apoptotic (%): 23%
  Population Fragmented Nuclei (%): 17%
  Population Healthy Nuclei (%): 32%
  Population Hoechst High Intensity Objects (%): 18%
  Population Membrane Permeable-Phenotype (%): 17%
  Population Mitochondria Different-Phenotype (%): 35%
  Population Mitotic Cells (%): 76%
  Population Normal (%): 81%
  Population Pyknosed Nuclei (%): 50%
  Population Tubulin-Different-Phenotype (%): 82%
  Total Cell Count: 647
[2]; [11]
  Population Apoptotic (%): 17%
  Population Fragmented Nuclei (%): 3%
  Population Healthy Nuclei (%): 53%
  Population Hoechst High Intensity Objects (%): 4%
  Population Membrane Permeable-Phenotype (%): 9%
  Population Mitochondria Different-Phenotype (%): 64%
  Population Mitotic Cells (%): 82%
  Population Normal (%): 96%
  Population Pyknosed Nuclei (%): 42%
  Population Tubulin-Different-Phenotype (%): 97%
  Total Cell Count: 999
[2]; [12]
  Population Apoptotic (%): 25%
  Population Fragmented Nuclei (%): 17%
  Population Healthy Nuclei (%): 71%
  Population Hoechst High Intensity Objects (%): 10%
  Population Membrane Permeable-Phenotype (%): 6%
  Population Mitochondria Different-Phenotype (%): 3%
  Population Mitotic Cells (%): 74%
  Population Normal (%): 89%
  Population Pyknosed Nuclei (%): 11%
  Population Tubulin-Different-Phenotype (%): 7%
  Total Cell Count: 598
[2]; [13]
  Population Apoptotic (%): 12%
  Population Fragmented Nuclei (%): 20%
  Population Healthy Nuclei (%): 76%
  Population Hoechst High Intensity Objects (%): 3%
  Population Membrane Permeable-Phenotype (%): 4%
  Population Mitotic Cells (%): 87%
  Population Normal (%): 96%
  Population Pyknosed Nuclei (%): 3%
  Population Tubulin-Different-Phenotype (%): 9%
  Total Cell Count: 2098
[2]; [14]
  Population Apoptotic (%): 39%
  Population Fragmented Nuclei (%): 23%
  Population Healthy Nuclei (%): 34%
  Population Hoechst High Intensity Objects (%): 19%
  Population Membrane Permeable-Phenotype (%): 10%
  Population Mitochondria Different-Phenotype (%): 58%
  Population Mitotic Cells (%): 60%
  Population Normal (%): 80%
  Population Pyknosed Nuclei (%): 42%
  Population Tubulin-Different-Phenotype (%): 77%
  Total Cell Count: 637
[2]; [15]
  Population Apoptotic (%): 25%
  Population Fragmented Nuclei (%): 12%
  Population Healthy Nuclei (%): 55%
  Population Hoechst High Intensity Objects (%): 9%
  Population Membrane Permeable-Phenotype (%): 6%
  Population Mitochondria Different-Phenotype (%): 69%
  Population Mitotic Cells (%): 74%
  Population Normal (%): 90%
  Population Pyknosed Nuclei (%): 32%
  Population Tubulin-Different-Phenotype (%): 90%
  Total Cell Count: 1048

## CC(C)(C)c1cnc(CSc2cnc(NC(=O)C3CCNCC3)s2)o1 [BMS-387032]
[1]; [3]
  Growth Rate: 0
[1]; [4]
  Growth Rate: 0
[1]; [5]
  Growth Rate: 0
[1]; [6]
  Growth Rate: 0
[1]; [7]
  Growth Rate: 0
[2]; [8]
  Population Apoptotic (%): 25%
  Population Fragmented Nuclei (%): 21%
  Population Healthy Nuclei (%): 51%
  Population Hoechst High Intensity Objects (%): 19%
  Population Membrane Permeable-Phenotype (%): 3%
  Population Mitochondria Different-Phenotype (%): 8%
  Population Mitotic Cells (%): 74%
  Population Normal (%): 80%
  Population Pyknosed Nuclei (%): 27%
  Population Tubulin-Different-Phenotype (%): 4%
  Total Cell Count: 507
[2]; [9]
  Population Apoptotic (%): 21%
  Population Fragmented Nuclei (%): 4%
  Population Healthy Nuclei (%): 85%
  Population Hoechst High Intensity Objects (%): 4%
  Population Membrane Permeable-Phenotype (%): 1%
  Population Mitochondria Different-Phenotype (%): 25%
  Population Mitotic Cells (%): 78%
  Population Normal (%): 95%
  Population Pyknosed Nuclei (%): 10%
  Population Tubulin-Different-Phenotype (%): 13%
  Total Cell Count: 981
[2]; [10]
  Population Apoptotic (%): 23%
  Population Fragmented Nuclei (%): 15%
  Population Healthy Nuclei (%): 51%
  Population Hoechst High Intensity Objects (%): 21%
  Population Membrane Permeable-Phenotype (%): 4%
  Population Mitochondria Different-Phenotype (%): 17%
  Population Mitotic Cells (%): 76%
  Population Normal (%): 78%
  Population Pyknosed Nuclei (%): 33%
  Population Tubulin-Different-Phenotype (%): 27%
  Total Cell Count: 549
[2]; [11]
  Population Apoptotic (%): 24%
  Population Fragmented Nuclei (%): 2%
  Population Healthy Nuclei (%): 86%
  Population Hoechst High Intensity Objects (%): 10%
  Population Membrane Permeable-Phenotype (%): 1%
  Population Mitochondria Different-Phenotype (%): 42%
  Population Mitotic Cells (%): 75%
  Population Normal (%): 90%
  Population Pyknosed Nuclei (%): 10%
  Population Tubulin-Different-Phenotype (%): 58%
  Total Cell Count: 880
[2]; [12]
  Population Apoptotic (%): 27%
  Population Fragmented Nuclei (%): 21%
  Population Healthy Nuclei (%): 53%
  Population Hoechst High Intensity Objects (%): 20%
  Population Membrane Permeable-Phenotype (%): 6%
  Population Mitochondria Different-Phenotype (%): 9%
  Population Mitotic Cells (%): 72%
  Population Normal (%): 79%
  Population Pyknosed Nuclei (%): 24%
  Population Tubulin-Different-Phenotype (%): 9%
  Total Cell Count: 451
[2]; [13]
  Population Apoptotic (%): 22%
  Population Fragmented Nuclei (%): 6%
  Population Healthy Nuclei (%): 87%
  Population Hoechst High Intensity Objects (%): 8%
  Population Membrane Permeable-Phenotype (%): 1%
  Population Mitochondria Different-Phenotype (%): 22%
  Population Mitotic Cells (%): 77%
  Population Normal (%): 91%
  Population Pyknosed Nuclei (%): 5%
  Population Tubulin-Different-Phenotype (%): 17%
  Total Cell Count: 934
[2]; [14]
  Population Apoptotic (%): 27%
  Population Fragmented Nuclei (%): 16%
  Population Healthy Nuclei (%): 45%
  Population Hoechst High Intensity Objects (%): 23%
  Population Membrane Permeable-Phenotype (%): 1%
  Population Mitochondria Different-Phenotype (%): 34%
  Population Mitotic Cells (%): 72%
  Population Normal (%): 76%
  Population Pyknosed Nuclei (%): 38%
  Population Tubulin-Different-Phenotype (%): 30%
  Total Cell Count: 494
[2]; [15]
  Population Apoptotic (%): 31%
  Population Fragmented Nuclei (%): 3%
  Population Healthy Nuclei (%): 83%
  Population Hoechst High Intensity Objects (%): 14%
  Population Membrane Permeable-Phenotype (%): 0%
  Population Mitochondria Different-Phenotype (%): 54%
  Population Mitotic Cells (%): 68%
  Population Normal (%): 85%
  Population Pyknosed Nuclei (%): 13%
  Population Tubulin-Different-Phenotype (%): 61%
  Total Cell Count: 828
